Compound activity: PubChem, Broad Institute
CAL PDZ FP-1: inhibitors of human CAL PDZ peptide binding | purified CAL PDZ, TMR-peptide fluorescence polarization, 1 h | inhibition, % at 24.9 µM | actives 0.92% (n = 300,000);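 active means mean inhibition of at least 30% with at least half of replicates also reaching 30%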;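 further: 0% = DMSO neutral control and 100% = excess unlabeled competitor peptide PRC23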
ERAP1 inh: inhibitors of human ERAP1 aminopeptidase; recombinant ERAP1, Leu-AMC fluorescence, 60 min; AID 652197; Q9NZ08; inhibition, % at 10.7 µM; actives 0.15% (n = 340,000);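 active means mean replicate inhibition of at least 30%, or all replicates individually reaching that 30% level; inactive means mean below 30% and not every replicate reaching it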;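 further: 0% = neutral control wells and 100% = L-leucinethiol positive control wells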
DENV2 CPE: DENV2-induced cell death inhibition | DENV2-infected cells, cytopathic effect rescue, plate reader | CPE inhibition, % at 9.99 µM | actives 1.7% (n = 350,000) | AID 651640; in the data active means CPE inhibition above about 20%, passing the limit was not always enough; tested in BHK-21 cells;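 further: 0% = median of neutral control wells and 100% = median of positive control wells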
CAL PDZ FP-2: inhibitors of human CAL PDZ peptide binding. Q9HD26. purified CAL PDZ, TMR-peptide fluorescence polarization, 1 h. inhibition, % at 20 µM. actives 0.02% (n = 330,000). AID 504414;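 active means highest replicate inhibition of at least 40%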;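 further: plate controls were DMSO neutral control wells for no effect and unlabeled competitor peptide control wells for full effect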
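Assay system – tagged CAL PDZ protein CerCALP, purified · Timing – 1 h at RT · Compound – single point, 20 µM · Measured by – fluorescence polarization from S- and P-plane intensities, G-factor corrected · Evaluation – inhibition from polarization loss · Probe or stimulus – TMR reporter peptide T*-PRC34 · Buffer or medium – pH 7.4 phosphate-saline buffer, reducing agent, detergent, IgG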
S100A4 inh HTS: S100A4-myosin IIA interaction inhibition | P26447 | S100A4/TAMRA-MyoIIA peptide fluorescence polarization | actives 0.14% (n = 360,000) | AID 652163 | inhibition, % at 10.7 µM;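 active means mean inhibition of at least 70% across replicates, with every replicate also reaching that level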
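Material: S100A4 monomer (human). Medium: Calcium-containing HEPES buffer, pH 7.2. Probe or stimulus: labelled myosin peptide probe, 5 nM. Compound dosing: one concentration per compound. Timing: polarization read 5 min after assay mix addition, stable 5–60 min. Benchmarks: DMSO as neutral control, TFP as positive control.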
SIRT5 inh: sirtuin-5 (human) deacylase inhibition | inhibition, % at 15 µM | actives 1.1% (n = 330,000) | Purified SirT5, succinyl-peptide AMC, trypsin-coupled fluorescence; in the data active means inhibition above about 15%
An asterisk follows results filed as active; ? = inconclusive; . = no result shown; ! = repeats disagree. This is a sample that favours compounds with a hit; in the whole collection about 2.9% have one here.

SMILES | CAL PDZ FP-1 | ERAP1 inh | DENV2 CPE | CAL PDZ FP-2 | S100A4 inh HTS | SIRT5 inh
C[C@@H]1CCCCO[C@H](CN(C)Cc2ccc(C(F)(F)F)cc2)[C@H](C)CN([C@@H](C)CO)C(=O)c2cc(NC(=O)c3ccccc3)ccc2O1 | . | 1.0 | 140.1* | . | 0.1 | 5.8
CC(OC(=O)c1ccc(NC(=O)CC#N)cc1)C(=O)NC(c1ccccc1)c1ccccc1 (centres undefined) | . | -1.1 | -4.6 | -0.3 | -6.9 | 15.9*
CN1CCN(C(=O)C[C@@H]2C=C[C@H](NS(=O)(=O)c3cccc(F)c3)[C@H](CO)O2)CC1 | . | -1.1 | 7.0 | . | 16.3 | 4.2
Cc1ccccc1-c1ccc2c(c1)O[C@@H](CN(C)C(=O)Nc1ccc(F)cc1)[C@@H](C)CN([C@@H](C)CO)S2(=O)=O | . | -2.4 | 0.1 | . | -1.2 | 19.3*
C[C@@H]1CN([C@H](C)CO)C(=O)CCCn2cc(nn2)CO[C@H]1CN(C)S(=O)(=O)c1ccc(F)cc1 | . | -0.6 | -9.9 | . | -13.4 | 22.8*!
O=c1[nH]c(=S)[nH]c2c1C(c1ccc(Br)cc1)c1c([nH]c(=S)[nH]c1=O)O2 | 31.0* | 10.4 | -3.1 | . | -4.2 | 67.1*
CCCNC(=O)N1[C@H](CO)[C@H](c2ccccc2-c2ccccc2)[C@@H]1C#N | . | 5.6 | 108.7* | . | 38.2 | 14.1
C[C@@H]1CN([C@@H](C)CO)C(=O)Cc2cc(NS(=O)(=O)c3ccccc3)ccc2O[C@@H]1CN(C)S(C)(=O)=O | . | -0.9 | 24.2* | . | -10.3 | 0.6
O=C(C[C@@H]1CC[C@@H]2[C@H](COC[C@@H](O)CN2Cc2ccccc2F)O1)NC1CCC1 | . | -4.2 | -8.6 | . | 16.5 | -9.3
COC(=O)c1cn(CC(=O)N2CCOCC2)nn1 | . | 0.9 | -3.0 | . | 6.1 | 0.2
COCC(=O)Nc1ccc2c(c1)C(=O)N(C)C[C@H](OC)[C@H](C)CN(C(=O)COC)[C@H](C)CO2 | . | -4.7 | 23.9* | . | 3.8 | -2.2
Cc1ccc(CN2CC(=O)N3[C@@H](CO)[C@@H](c4ccc(Br)cc4)[C@@H]3C2)cc1 | . | -0.1 | 2.2 | . | 5.8 | -0.7
C[C@@H]1CCCCO[C@@H](CN(C)C(=O)c2ccccc2)[C@H](C)CN([C@@H](C)CO)C(=O)c2cc(NC(=O)C3CCCCC3)ccc2O1 | . | -0.1 | 71.3* | . | 48.2 | -10.2
C[C@H](CO)N1C[C@H](C)[C@H](CN(C)S(=O)(=O)c2ccc(F)cc2)Oc2ncc(C#CC(C)(C)O)cc2C1=O | . | 0.0 | -0.3 | . | -13.2 | -1.1
C[C@@H]1CN([C@@H](C)CO)S(=O)(=O)c2ccc(-c3cncnc3)cc2O[C@H]1CN(C)C(=O)C1CCCCC1 | . | -0.6 | 19.1 | . | 8.3 | 2.5
O=C(C[C@@H]1CC[C@@H](NC(=O)c2cnccn2)[C@H](CO)O1)NCc1ccccc1F | . | 1.8 | ? | . | 2.9 | -1.5
C[C@@H](O)C#Cc1ccc([C@H]2[C@H](CO)N3CCCCN(C(=O)c4cccc(F)c4)C[C@@H]23)cc1 | . | 0.3 | 1.3 | . | -0.4 | -0.4
COc1cc(NC(=S)N2CCN(S(=O)(=O)c3ccc(F)cc3)CC2)cc(OC)c1 | 48.3* | -0.4 | -4.7 | -1.7 | 1.0 | -5.6
CNC(=O)C[C@H]1CC[C@@H]2[C@H](COc3ccc(NC(=O)c4cscn4)cc3C(=O)N2C)O1 | . | . | 29.3* | . | . | .
Cc1noc(C)c1NC(=O)N(C)C[C@@H]1OCCCC[C@H](C)Oc2ccc(NC(=O)Nc3cccc4ccccc34)cc2C(=O)N([C@@H](C)CO)C[C@H]1C | . | . | 6.3 | . | . | .
CCn1c2ccccc2c2cc(NC(=O)COC(=O)c3cc(OC)c(OC)cc3OC)ccc21 | -1.1 | 1.1 | 40.9* | -0.6 | -0.8 | -4.9
C[C@@H]1CN([C@H](C)CO)C(=O)c2cc(NS(C)(=O)=O)ccc2O[C@H]1CN(C)CC1CCCCC1 | . | 1.6 | 8.7 | . | -6.9 | 3.0
CSc1ccccc1C(=O)N1CCCCC1 | -4.7 | -2.9 | 3.6 | -0.7 | -5.3 | 20.0*
CC(=Cc1ccccc1)C=C1SC(=S)N(CCCC(=O)Nc2ccc(C(=O)O)c(O)c2)C1=O | . | 8.5 | -14.6 | . | -3.6 | 60.2*
Cc1cc(NS(=O)(=O)c2ccc(NC(=S)NC(=O)c3cccc(S(=O)(=O)N(C)C)c3)cc2)no1 | 52.2* | 2.3 | -1.7 | -2.7 | -3.1 | -1.5
CCOC(=O)c1ccc(-c2ccc(C=O)o2)cc1 | 64.1* | -1.3 | 4.0 | -1.1 | 13.3 | -3.2
